pIC50: −log10 of the molar value.
What was measured:
[1] = target: MET (Homo sapiens, UniProt P08581, DEL964-1010); test: MET phosphorylation in Hs 746T tumors in vivo; set-up: species or system mice; settings: Hs 746T model; single dose of 100 mg/kg
[2] = system: Hs 746T tumors; test: Hs 746T xenograft tumor growth; type: in vivo, mice; settings: 12 days, oral
Summary of the method: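 Human tumour cells inoculated into the rear flank. Mice randomised at mean volumes of ~200 mm3 (Hs 746T), ~120 mm3 (MDA-MB-231), ~100 mm3 (NCI-H441) or ~90 mm3 (SNU-5). Oral gavage once daily with test compound or vehicle. Tumour volume and body weight measured at least twice weekly. […], using mean volumes at extraction and dosing start.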

[3] = system: HUVEC cells; test: Cellular proliferation, BrdU incorporation ELISA; type: cell-based; settings: Homo sapiens, 48 h, read-out: Proliferation IC50
Summary of the method: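 HUVEC seeded at 1,500 cells/well in triplicate in VEGF-containing endothelial growth medium, overnight at 37°C, 5% CO2. Serial dilutions added for 48 h. BrdU labelling 2 h at 37°C, FixDenat 30 min at RT, anti-BrdU-POD 90 min at RT, washes, then chemiluminescent substrate read.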

[4] = humans; preliminary phase I data (NCT03845166); cited from earlier work

CNC(=O)c1cc2c(Oc3ccc(NC(=O)C4(C(=O)Nc5ccc(F)cc5)CC4)cc3)ccnc2cc1OC [XL092]
duration of inhibition of MET phosphorylation [1]: approximately 24 hours
Tumor growth inhibition ([2]; 1 mg/kg/day): 10.1%
Tumor growth inhibition ([2]; 3 mg/kg/day): 35.6%
Tumor growth inhibition ([2]; 10 mg/kg/day): 70.2%
Tumor growth inhibition ([2]; 30 mg/kg/day): 94.9%
pIC50 [3]: 7.98
half-life [4]: approximately 24 hours

— paper PMC9890135 (Molecular Cancer Therapeutics, 2022)
